Results from ChEMBL document CHEMBL1629500, “Synthesis and anticonvulsant activity of N-3-arylamide substituted 5,5-cyclopropanespirohydantoin derivatives” (Eur J Med Chem, 2010).
The source made the active and inactive calls.

Experiments:
Mus musculus [1] = assay: Anticonvulsant activity in ip dosed mouse assessed as inhibition of PTZ-induced clonic seizure; format: functional
Procedure, shortened: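 Male Kunming mice (20 ± 2.0 g) were used. Test drug was given ip to groups of 10 mice over a range of doses until at least three points fell between 10% and 90% seizure protection or minimal neurotoxicity. […] Neurotoxicity was scored on the rotorod 30 min after dosing. PI = TD50/ED50.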

Mus musculus [2] = assay: Neurotoxicity against ip dosed mouse by rotarod test after 0.5 hrs; format: toxicity, organism-based; settings: in vivo
Procedure, shortened: (§1)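 Mice were trained on a 1-in. knurled rod turning at 6 rpm, then given 30, 100 or 300 mg/kg ip as a suspension in 0.5% methylcellulose. They were tested at 0.5 h and 4.0 h. Neurotoxicity meant failure to keep balance on the rod for at least 1 min in each of four trials. The minimal dose affecting half or more of the mice was recorded.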

Mus musculus [3] = assay: Anticonvulsant activity in ip dosed mouse assessed as inhibition of PTZ-induced clonic seizure after 0.5 hrs; format: functional; settings: for minimal effective dose: read-out: MED
Procedure, shortened: (§2)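 Male Kunming mice were dosed ip with the compound suspended in 0.5% methylcellulose at 30, 100 and 300 mg/kg, one to four mice per dose. Pentylenetetrazole in 0.9% saline was given subcutaneously at 0.5 h and 4.0 h. Protection meant no threshold seizure, i.e. no single clonic spasm episode lasting at least 5 s. The minimal dose active in half or more of the mice was recorded.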

Mus musculus [4] = assay: Anticonvulsant activity in ip dosed mouse assessed as inhibition of PTZ-induced clonic seizure after 4 hrs; format: functional; settings: for minimal effective dose: read-out: MED; procedure, shortened: as §2
Mus musculus [5] = assay: Anticonvulsant activity in ip dosed mouse assessed as inhibition of maximum electric shock-induced hind limb tonic extension after 4 hrs; format: functional; settings: Hindlimb; for minimal effective dose: read-out: MED
Procedure, shortened: (§3)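 Male Kunming mice received the compound ip as a suspension in 0.5% methylcellulose at 30, 100 and 300 mg/kg, one to four mice per dose. At 0.5 h and 4.0 h, a 60-Hz, 50-mA current was given through corneal electrodes for 0.25 s. Absence of hindlimb tonic extension counted as protection. The minimal dose protecting half or more of the mice was recorded.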

Mus musculus [6] = assay: Neurotoxicity against ip dosed mouse by rotarod test after 4 hrs; format: toxicity, organism-based; settings: in vivo; procedure, shortened: as §1
Mus musculus [7] = assay: Anticonvulsant activity in ip dosed mouse assessed as inhibition of maximum electric shock-induced hind limb tonic extension after 0.5 hrs; format: functional; settings: Hindlimb; for minimal effective dose: read-out: MED; procedure, shortened: as §3
Mus musculus [8] = assay: Protective index, ratio of TD50 for mouse to ED50 for inhibition of subcutaneous pentylenetetrazole-induced seizure in mouse; format: functional
Mus musculus [9] = organism: Mus musculus; assay: Protective index, ratio of TD50 for mouse to ED50 for inhibition of maximal electroshock-induced seizure in mouse; format: functional
[10] = Toxicity against ip dosed mouse; format: organism-based; settings: in vivo
Mus musculus [11] = assay: Anticonvulsant activity in ip dosed mouse assessed as inhibition of maximum electric shock-induced hind limb tonic extension; format: functional; settings: Hindlimb

| SMILES | ED50 (Mus musculus [1]) | Activity (Mus musculus [3]) | Activity (Mus musculus [4]) | minimal effective dose (Mus musculus [5]) | MED (Mus musculus [6]) | minimal effective dose (Mus musculus [7]) | minimal effective dose (Mus musculus [4]) | Activity (Mus musculus [2]) | Activity (Mus musculus [5]) | Activity (Mus musculus [6]) | other results |
| --- | --- | --- | --- | --- | --- | --- | --- | --- | --- | --- | --- |
| CCCC(CCC)C(=O)[O-].[Na+] [VALPROATE SODIUM] | 149 mg/kg |  |  |  |  |  |  |  |  |  |  |
| O=C1NC(=O)C(c2ccccc2)(c2ccccc2)N1 [PHENYTOIN] | > 300 mg/kg | inactive | inactive | 30 mg/kg | 100 mg/kg | 30 mg/kg |  |  |  |  | MED (Mus musculus [2]): 100 mg/kg |
| CC1(C)CC12NC(=O)N(NC(=O)c1ccc(Br)cc1)C2=O (centres undefined) |  | inactive |  | 300 mg/kg | 300 mg/kg | 300 mg/kg | 300 mg/kg |  |  |  | MED (Mus musculus [2]): 300 mg/kg |
| Cc1cccc(C(=O)NN2C(=O)NC3(CC3(C)C)C2=O)c1 (centres undefined) |  | inactive | inactive |  |  | 100 mg/kg |  | Not Active | inactive | Not Active |  |
| Cc1ccc(C(=O)NN2C(=O)NC3(CC3(C)C)C2=O)cc1 (centres undefined) |  | inactive |  |  | 300 mg/kg | 100 mg/kg | 300 mg/kg | Not Active | inactive |  |  |
| CC1(C)CC12NC(=O)N(NC(=O)c1cccnc1)C2=O (centres undefined) |  | inactive | inactive | 300 mg/kg | 300 mg/kg |  |  |  |  |  | MED (Mus musculus [2]): 100 mg/kg; Activity (Mus musculus [7]): inactive |
| CC1(C)CC12NC(=O)N(NC(=O)c1ccc(C(F)(F)F)cc1)C2=O (centres undefined) | 62.1 mg/kg |  |  | 30 mg/kg |  | 30 mg/kg | 300 mg/kg | Not Active |  | Not Active | minimal effective dose (Mus musculus [3]): 300 mg/kg; Ratio (Mus musculus [8]): 6.7; Ratio (Mus musculus [9]): 45.8; TD50 [10]: 422 mg/kg; ED50 (Mus musculus [11]): 9.2 mg/kg |
| CN(C)c1ccc(C(=O)NN2C(=O)NC3(CC3(C)C)C2=O)cc1 (centres undefined) |  |  | inactive | 300 mg/kg |  | 300 mg/kg |  | Not Active |  | Not Active | minimal effective dose (Mus musculus [3]): 100 mg/kg |
| CCC1(C)CC(=O)NC1=O (centres undefined) [ETHOSUXIMIDE] |  |  |  |  |  |  | 300 mg/kg | Not Active | inactive | Not Active | minimal effective dose (Mus musculus [3]): 100 mg/kg; Activity (Mus musculus [7]): inactive |
| CC1(C)CC12NC(=O)N(NC(=O)c1ccccc1F)C2=O (centres undefined) |  | inactive | inactive |  | 300 mg/kg | 100 mg/kg |  | Not Active | inactive |  |  |
| CCC1(c2ccccc2)C(=O)NC(=O)NC1=O [PHENOBARBITAL] | 13.2 mg/kg |  |  |  |  |  |  |  |  |  | ED50 (Mus musculus [11]): 21.8 mg/kg |
| COc1ccc(C(=O)NN2C(=O)NC3(CC3(C)C)C2=O)cc1 (centres undefined) |  | inactive | inactive |  | 300 mg/kg | 100 mg/kg |  | Not Active | inactive |  |  |
